This is an account of results in PubChem BioAssay.

Experiment [1] can be described thus: hit retest on RPL19A-GFP reporter strain – cell-based, S. cerevisiae, flow cytometry, cherry picks, mother/daughter gates, confirmation (AID 2270;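 active means GFP response below 50% of the DMSO control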). The note with it: 3 h, at 10 µM, stronger effect = lower value, 100 = same GFP as DMSO wells.
Experiment [2] can be described thus: yeast TOR pathway reporter LAP4-GFP change – cell-based, cherry picks, flow cytometry, mother/daughter gates, confirmation (AID 2271;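 active means GFP response above 150% of the DMSO control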;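 further: ratio of sample to DMSO plate mean so 100% equals DMSO level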). The note with it: S. cerevisiae LAP4-GFP strain, 3 h, at 10 µM, stronger effect = higher value, 100 means same as DMSO control. In outline: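 Test system: GFP-fusion yeast strain / Amount: 0.2 OD600 cells / Buffer or medium: SC medium / Dosing: 10 µM single dose / Incubation: compound exposure 3 h at 30 °C, end-over-end rotation / Detection: HT flow cytometry, GFP fluorescence channel / Evaluation: median GFP fluorescence as percent of plate-mean DMSO wells / Control set: DMSO-only negative wells, rapamycin 400 ng/mL positive wells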
(Flow cytometry measures light scatter and fluorescence of single cells or particles in a stream.)

Experiment [3] is described as follows: TOR pathway reporter MEP2-GFP, retest of hits – S. cerevisiae, flow cytometry GFP, cherry picks, confirmation (AID 2272;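 active means GFP response above 150% of the DMSO control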;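 further: ratio of well signal to plate DMSO mean so 100% equals DMSO level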). The note with it: S. cerevisiae MEP2-GFP strain, 3 h, at 10 µM, stronger effect = higher value.
Experiment [4] can be described thus: yeast AGP1-GFP fluorescence change, single-dose – cell-based, flow cytometry, S. cerevisiae, cherry picks, confirmation (AID 2273).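 Further: median GFP channel fluorescence over the whole cell population gate.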 Particulars: S. cerevisiae AGP1-GFP strain, 3 h, at 10 µM.
A short description of experiment [5]: TOR pathway CIT2 reporter hit retest – S. cerevisiae, GFP fusion, cherry picks, mother/daughter gates, confirmation (AID 2274). The note with it: S. cerevisiae CIT2-GFP strain, flow cytometry, 3 h, at 10 µM, stronger effect = higher value.
Setting [6] is: measured here: daughter cell gate.
[7] abbreviates: measured here: mother cell gate.
Where [8] appears, read: measured here: daughter cell gate response.
Where [9] appears, read: measured here: mother cell gate response.

Active and inactive are the calls of the source.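 How the source made its calls, unless noted: active means GFP response above 150% of the DMSO level; inconclusive means fewer than 70 events counted for a yeast strain; inactive means the rest.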

For the compound `Cc1cccn2c(=O)c(/C=C(\C#N)C(=O)NC3CCS(=O)(=O)C3)c(N3CC(C)OC(C)C3)nc12` (stereo not drawn), the GFP response vs DMSO in experiment [1] was 97.8% (inactive); in experiment [1] (setting [6]), 99.4%; in experiment [1] (setting [7]), 99.7%; in experiment [3], 100% (inactive). The GFP response relative to DMSO in experiment [2] is 92.8% (inactive); in experiment [2] (setting [8]), 96%; in experiment [2] (setting [9]), 92.9%. The GFP response, % of DMSO is 104% (inactive) in experiment [4], 99.7% (inactive) in experiment [5], 103% in experiment [5] (setting [6]) and 99.7% in experiment [5] (setting [7]).

Take `CCSC1=NCCN1S(=O)(=O)c1ccc(F)cc1`: the GFP response vs DMSO in experiment [1] was 98.8% (inactive); in experiment [1] (setting [6]), 97.6%; in experiment [1] (setting [7]), 99%; in experiment [3], 103% (inactive). Moreover, the GFP response relative to DMSO in experiment [2] was 105% (inactive); in experiment [2] (setting [8]) it was 101%; in experiment [2] (setting [9]) it was 106%. For the same compound, the GFP response, % of DMSO in experiment [4] was 101% (inactive); in experiment [5], 93.4% (inactive); in experiment [5] (setting [6]), 93.7%; in experiment [5] (setting [7]), 92.8%.

As for `Cn1ncc2c(O/N=C(\N)c3ccc(C(C)(C)C)cc3)ncnc21`, the GFP response vs DMSO is 92.7% (inactive) in experiment [1], 92% in experiment [1] (setting [6]), 87.9% in experiment [1] (setting [7]) and 121% (inactive) in experiment [3]. Moreover, the GFP response relative to DMSO is 143% (inactive) in experiment [2], 96.6% in experiment [2] (setting [8]) and 162% in experiment [2] (setting [9]). For the same compound, the GFP response, % of DMSO in experiment [4] is 106% (inactive); in experiment [5] it was 182% (active); in experiment [5] (setting [6]) it was 114%; in experiment [5] (setting [7]) it was 155%.

In the case of `COc1cc(-c2noc(-c3cccc(Cl)c3)n2)cc(OC)c1OC`, the GFP response vs DMSO in experiment [1] was 96.2% (inactive); in experiment [1] (setting [6]), 97%; in experiment [1] (setting [7]), 95.8%; in experiment [3] it was 103% (inactive). In addition, the GFP response relative to DMSO in experiment [2] is 90.6% (inactive); in experiment [2] (setting [8]), 88.2%; in experiment [2] (setting [9]) it was 91.3%. Besides, the GFP response, % of DMSO is 99.5% (inactive) in experiment [4], 101% (inactive) in experiment [5], 101% in experiment [5] (setting [6]) and 103% in experiment [5] (setting [7]).

Take `COc1ccccc1CNc1nc(S(=O)(=O)c2ccccc2)c(Cl)s1`: the GFP response vs DMSO is 97.3% (inactive) in experiment [1], 97.8% in experiment [1] (setting [6]), 96.5% in experiment [1] (setting [7]) and 95.2% (inactive) in experiment [3]. Besides, the GFP response relative to DMSO in experiment [2] is 108% (inactive); in experiment [2] (setting [8]), 104%; in experiment [2] (setting [9]), 109%. The GFP response, % of DMSO in experiment [4] is 105% (inactive); in experiment [5], 97.2% (inactive); in experiment [5] (setting [6]), 97.6%; in experiment [5] (setting [7]), 97.1%.

With `COc1ccc(-c2[nH]ncc2-c2ccc(Cl)cc2)c(O)c1`, the GFP response vs DMSO is 101% (inactive) in experiment [1], 97.8% in experiment [1] (setting [6]), 99.4% in experiment [1] (setting [7]) and 102% (inactive) in experiment [3]. Also, the GFP response relative to DMSO in experiment [2] is 103% (inactive); in experiment [2] (setting [8]) it was 100%; in experiment [2] (setting [9]) it was 105%. For the same compound, the GFP response, % of DMSO in experiment [4] was 93.7% (inactive); in experiment [5], 104% (inactive); in experiment [5] (setting [6]), 101%; in experiment [5] (setting [7]), 105%.

As for `Cc1[nH]c2ccccc2c1C(c1ccccn1)N1CCC(C(N)=O)CC1` (stereo not drawn), the GFP response vs DMSO was 97.4% (inactive) in experiment [1], 99.1% in experiment [1] (setting [6]), 96.6% in experiment [1] (setting [7]) and 98.3% (inactive) in experiment [3]. Also, the GFP response relative to DMSO in experiment [2] was 96.7% (inactive); in experiment [2] (setting [8]) it was 99.2%; in experiment [2] (setting [9]), 97.2%. Also, the GFP response, % of DMSO in experiment [4] is 94.7% (inactive); in experiment [5], 101% (inactive); in experiment [5] (setting [6]) it was 103%; in experiment [5] (setting [7]), 101%.

On to `N#CC(C(=O)NCc1ccccc1)c1nc2ccccc2nc1N1CCCC1` (stereo not drawn), for which the GFP response vs DMSO in experiment [1] was 103% (inactive); in experiment [1] (setting [6]) it was 102%; in experiment [1] (setting [7]), 104%; in experiment [3] it was 117% (inactive). In addition, the GFP response relative to DMSO in experiment [2] was 114% (inactive); in experiment [2] (setting [8]) it was 108%; in experiment [2] (setting [9]), 117%. Moreover, the GFP response, % of DMSO in experiment [4] is 99.6% (inactive); in experiment [5], 111% (inactive); in experiment [5] (setting [6]), 108%; in experiment [5] (setting [7]), 109%.
